CaV13 FRET inh: Disruptors of the CACNA1D IQ motif to Ca2+-dependent inactivation inhibitor domain association, primary screening, Förster resonance energy transfer in intact living …; HEK cells, CFP/YFP FRET ICDI-IQ, plate reader, 10 min; percent FRET-ratio fall versus neutral wells; inhibition, % at 12.3 µM; 0.098% of 340,000 active;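 active = mean replicate inhibition of at least 30% and at least 1% of replicates passing that level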;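 note: 0% = median of the neutral control wells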
Vif inh: HIV Vif inhibition | HEK293T cells, Vif self-association by quenched fluorescence, imaging, 24 h | inhibition, % at 7.49 µM | 0.35% of 340,000 active | AID 602346; in the data active = inhibition above about 50%, passing the limit was not always enough
Xi reactivation: activators of X-chromosome reactivation in mouse fibroblasts; XiGFP mouse fibroblasts, % GFP-positive cells imaging, 3 d; cells co-treated with 5-aza-dC sensitizer; scaled so ellipticine positive control = 100%; activation, % at 7.58 µM; 0.055% of 360,000 active;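 active = mean normalized replicate activation at least 10% and every replicate at or above 10%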;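 note: 0% = median of on-plate neutral control wells and 100% = ellipticine 6 µM median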
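System: SV40-immortalized XiGFP fibroblast cells, line 68-5-11 / Incubation: 3-day compound exposure, then 15 min fixation at room temperature / Compound: single concentration per compound, delivered by pin transfer / Buffer or medium: DMEM plus 5-aza-dC sensitizer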
Glyco luc inh: blocks N-linked glycosylation in D54 reporter cells; reporter increase, % at 12.5 µM; AID 588692; D54 ERlucT glycosylation luciferase reporter, 24 h; percent of 100 nM tunicamycin response; 0.23% of 360,000 active;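 active = mean luciferase reporter signal, scaled so untreated is 0 and the glycosylation-blocking control 100, at or above a set limit in every replicate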;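 note: luciferase carries N-glycosylation sites so blocking glycosylation raises the light; 0% = median of neutral control wells and 100% = median of 100 nM tunicamycin wells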
NPR1 activator: GC-A (human) enzyme activation; HEK293 GC-A cells, cGMP TR-FRET, EC30 ANP; 0% at EC30 ANP, 100% saturating ANP; 0.14% of 370,000 active; P16066; activation, % at 10 µM; AID 1671463; in the data active = activation above about 40%
NPR2 activator: GC-B (human) receptor activation; 0.11% of 370,000 active; HEK293-GC-B cells, CNP EC30, cGMP TR-FRET; 0% at EC30 CNP, 100% saturating CNP; P20594; activation, % at 10 µM;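 active = activation at 10 µM reaching about 35% in either raw or pattern-adjusted values, limit read from the data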
Target sequence (P20594 whole entry, looked up): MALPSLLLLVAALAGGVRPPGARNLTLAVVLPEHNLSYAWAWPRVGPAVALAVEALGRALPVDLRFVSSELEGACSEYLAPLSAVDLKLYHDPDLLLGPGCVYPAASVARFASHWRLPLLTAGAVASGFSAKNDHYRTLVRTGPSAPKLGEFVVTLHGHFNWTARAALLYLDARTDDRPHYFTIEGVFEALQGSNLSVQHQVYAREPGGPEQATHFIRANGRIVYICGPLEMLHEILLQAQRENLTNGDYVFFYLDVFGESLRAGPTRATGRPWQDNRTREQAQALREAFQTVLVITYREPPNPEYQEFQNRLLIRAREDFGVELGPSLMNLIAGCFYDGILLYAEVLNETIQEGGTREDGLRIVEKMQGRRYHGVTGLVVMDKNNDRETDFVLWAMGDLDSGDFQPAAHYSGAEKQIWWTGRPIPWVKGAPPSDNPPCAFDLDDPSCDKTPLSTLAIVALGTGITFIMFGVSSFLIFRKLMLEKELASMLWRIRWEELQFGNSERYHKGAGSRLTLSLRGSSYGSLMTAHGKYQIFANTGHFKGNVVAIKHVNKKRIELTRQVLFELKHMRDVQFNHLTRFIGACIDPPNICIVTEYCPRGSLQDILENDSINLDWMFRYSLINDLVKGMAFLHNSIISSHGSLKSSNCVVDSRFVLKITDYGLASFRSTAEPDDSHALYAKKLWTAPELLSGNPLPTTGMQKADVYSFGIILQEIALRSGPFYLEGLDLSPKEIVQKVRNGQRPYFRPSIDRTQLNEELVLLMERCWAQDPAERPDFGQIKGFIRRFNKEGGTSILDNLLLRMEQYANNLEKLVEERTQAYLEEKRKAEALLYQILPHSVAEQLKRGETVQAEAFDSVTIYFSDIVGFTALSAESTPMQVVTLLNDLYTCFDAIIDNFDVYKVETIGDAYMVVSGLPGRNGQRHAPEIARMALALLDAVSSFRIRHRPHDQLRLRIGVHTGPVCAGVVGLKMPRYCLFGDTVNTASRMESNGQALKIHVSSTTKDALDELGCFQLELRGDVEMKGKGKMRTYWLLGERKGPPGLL
Numbers without * were called inactive. This is a sample that favours compounds with a hit; in the whole collection about 0.7% have one here.

For CNC[C@H]1Oc2c(cccc2N(C)C)C(=O)N([C@H](C)CO)C[C@H]1C the results were Xi reactivation -1.
C[C@@H]1CN([C@H](C)CO)C(=O)Cc2cc(NS(=O)(=O)c3ccccc3)ccc2O[C@H]1CN(C)Cc1ccc2c(c1)OCO2 was read as Xi reactivation 0.
`CCCCN1C(=O)/C(=C/C=C2\SCCN2C)SC1=S` gave CaV13 FRET inh -8, Vif inh 17, Xi reactivation 0, Glyco luc inh 1, NPR1 activator -7 and NPR2 activator -1.
For N#Cc1c(N2CCCC2)nc(N)c2c(N)nc(N3CCCC3)cc12 the results were CaV13 FRET inh -7, Vif inh -16, Glyco luc inh 41*, NPR1 activator -5 and NPR2 activator 1.
For CCCC(=O)Oc1ccc2c(C)cc(=O)oc2c1 the results were CaV13 FRET inh -5, Vif inh 6, Xi reactivation 0, Glyco luc inh 0, NPR1 activator 5 and NPR2 activator -3.
Clc1ccc(C2Nc3cccc4cccc(c34)N2)cc1Cl was read as CaV13 FRET inh -21, Vif inh 58*, Xi reactivation 0, Glyco luc inh 3, NPR1 activator -29 and NPR2 activator 3.
O=C(CSc1nnc(-c2ccccc2F)o1)OCc1ccccc1 was read as CaV13 FRET inh -12, Vif inh -10, Glyco luc inh 2, NPR1 activator 61* and NPR2 activator -5.
Screening CC1CCN(c2nc(Cl)nc(Nc3ccc([N+](=O)[O-])cc3)n2)CC1 returned CaV13 FRET inh 7, Vif inh -2, Xi reactivation 1, Glyco luc inh -5, NPR1 activator 67* and NPR2 activator 0.
CCN1C(=S)N[C@@H](c2ccccc2)C(C(=O)OC)=C1C was read as CaV13 FRET inh -5, Vif inh -7, Xi reactivation 0, Glyco luc inh 2, NPR1 activator 35 and NPR2 activator 46*.
Screening Cc1ccc(C)c2sc(NC(=O)CN3C(=O)CCC3=O)nc12 returned CaV13 FRET inh -2, Vif inh 5, Xi reactivation 0, Glyco luc inh 2, NPR1 activator 7 and NPR2 activator -3.
Cc1cc([N+](=O)[O-])ccc1NC(=O)/C=C/c1cccs1 was read as CaV13 FRET inh -3, Xi reactivation 0, Glyco luc inh 2, NPR1 activator -3 and NPR2 activator 3.
`Nc1c(C(=O)NCc2ccccc2)sc2nc(N3CCOCC3)c3c(c12)CCCC3` gave CaV13 FRET inh -8, Glyco luc inh 4, NPR1 activator 43* and NPR2 activator 36*.
Screening COc1ccc(NS(=O)(=O)c2ccc(N3CCOCC3)c(NC(=O)C(C)C)c2)cc1 returned CaV13 FRET inh -5, Vif inh -3, Xi reactivation 1, Glyco luc inh 3, NPR1 activator -1 and NPR2 activator 1.
For NC(=O)CC(NC(=O)Cc1ccc(Br)cc1)c1ccc(NC2CCCC2)c([N+](=O)[O-])c1 (stereo not drawn) the results were CaV13 FRET inh -7, Vif inh -9, Xi reactivation 0, Glyco luc inh 38*, NPR1 activator -1 and NPR2 activator 5.
CCC(=O)N(C)C[C@H]1Oc2ncc(-c3ccccc3OC)cc2C(=O)N([C@@H](C)CO)C[C@@H]1C was read as Xi reactivation -1.
Cc1nn(CC(C)C)c(Cl)c1C(=O)N(c1ccc(Cl)cc1F)S(C)(=O)=O was read as CaV13 FRET inh -8, Vif inh -6, Xi reactivation 0, Glyco luc inh 26*, NPR1 activator -22 and NPR2 activator -7.
For CCCCn1c(SCc2c(C)noc2C)nc2cc(S(N)(=O)=O)ccc21 the results were CaV13 FRET inh 1, Vif inh 13, Glyco luc inh 40*, NPR1 activator -4 and NPR2 activator -3.
Nc1c(C(=O)Nc2ccc(S(=O)(=O)N3CCCC3)cc2)sc2nc3cc4c(cc3cc12)CCC4 was read as CaV13 FRET inh -3, Xi reactivation 63*, Glyco luc inh 18, NPR1 activator 2 and NPR2 activator -1.
Screening Cc1ccc(S(=O)(=O)Nc2ccc3c(c2)C(=O)N([C@H](C)CO)C[C@@H](C)[C@@H](CN(C)Cc2ccncc2)OCCCC[C@@H](C)O3)cc1 returned Xi reactivation 0.
O=[N+]([O-])c1cccc(-c2n[nH]c(=S)n2-c2ccc(Br)cc2)c1 was read as CaV13 FRET inh 55*, Vif inh 6, Xi reactivation -1, Glyco luc inh -1, NPR1 activator 2 and NPR2 activator 0.
C[C@@H](NC(=O)C[C@@H]1C=C[C@@H](NC(=O)CN2CCOCC2)[C@@H](CO)O1)c1ccccc1 was read as Xi reactivation 0.
For Cc1ccc(Sc2cc(C(=O)NCCN(C)C)c3ccccc3n2)cc1 the results were CaV13 FRET inh -17, Vif inh 3, Xi reactivation 0, Glyco luc inh -7, NPR1 activator 3 and NPR2 activator 0.
Screening Cc1cc(NC(=O)c2ccccc2)c(Cl)cc1N returned CaV13 FRET inh -9, Vif inh 116*, Xi reactivation 0, Glyco luc inh 0, NPR1 activator 2 and NPR2 activator 3.
Screening CO[C@@H]1CN(C)C(=O)c2cc(NC(=O)C3CC3)ccc2OC[C@H](C)N(Cc2ccncc2)C[C@H]1C returned Xi reactivation 0.
For Cn1cc(/C=N/n2cnc3scc(-c4ccc(Cl)cc4)c3c2=O)c2ccccc21 the results were CaV13 FRET inh -4, Vif inh 54*, Glyco luc inh 23, NPR1 activator -8 and NPR2 activator -10.
CCCCn1cnc2c(=S)nc(N)[nH]c21 was read as CaV13 FRET inh -1, Vif inh -4, Xi reactivation 0, Glyco luc inh 0, NPR1 activator 79* and NPR2 activator 80*.
Cc1ccnc(N2C(=O)c3cccc4c([N+](=O)[O-])ccc(c34)C2=O)c1 was read as CaV13 FRET inh -7, Vif inh 19 and Glyco luc inh 1.
